# Experimental data reported in ChEMBL document CHEMBL1123803, “Synthesis and biological activities of pseudopeptide analogues of the C-terminal heptapeptide of cholecystokinin. On the importance of the peptide bonds” (J Med Chem, 1987).
# Species on record: Rattus norvegicus
# Experiment: Activity on Amylase release from rat pancreatic acini was determined
# Format: functional
# Method in brief: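 Dispersed rat pancreatic acini (about 1 mg protein/mL) in Hepes pH 7.4 standard incubation solution with 1% BSA, 1 mM calcium, 5 mM theophylline, gassed 95% O2/5% CO2; incubated 30 min at 37 °C across a concentration range. Amylase measured with Phadebas reagent; release = with minus without secretagogue, as percent of maximal CCK-8 stimulation. Duplicates, means of at least three experiments.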
structure (smiles),measurement,value
CCCC[C@H](NC(=O)[C@H](Cc1ccc(OS(=O)(=O)O)cc1)NC(=O)[C@H](CC(=O)O)NC(=O)OC(C)(C)C)C(=O)NCC(=O)N[C@@H](Cc1c[nH]c2ccccc12)C(=O)N[C@@H](CCCC)C(=O)N[C@@H](CC(=O)O)C(=O)N[C@@H](Cc1ccccc1)C(N)=O,conc. for maximal amylase release,300 pM
